Experimental data collected from several papers.
Compare with care: the assays were run in different laboratories.
Target: Serine/threonine-protein kinase N1 (PKN1, Homo sapiens, UniProt Q16512)

SMILES	test	setting	quantity	value
Cc1ccc(C(=O)NCc2ccsc2)cc1C#Cc1cn(C(C)C)c2ncnc(N)c12	enzyme activity, inhibitor	1 µM	activity vs control	93%
Nc1ncnc2occ(-c3ccc(NC(=O)Nc4cc(C(F)(F)F)ccc4F)cc3)c12	cell-free assay, inhibitor	20 µM	remaining signal	83%
S=C(NCc1ccc2c(c1)OCO2)N1CCN(c2ncnc3c2oc2ccccc23)CC1	enzyme activity, inhibitor	1 µM	activity vs control	98%
O=C(O)[C@H]1[C@H](Cn2nnc3ccccc3c2=O)CC[C@@H]1C(=O)c1ccc(OCCC2CCOCC2)cc1	cell-free assay, competition with immobilised ligand	1 µM	remaining binding	88%
CO[C@H]1C[C@@H]2CC[C@@H](C)[C@@](O)(O2)C(=O)C(=O)N2CCCC[C@H]2C(=O)O[C@H]([C@H](C)C[C@@H]2CC[C@@H](OP(C)(C)=O)[C@H](OC)C2)CC(=O)[C@H](C)/C=C(\C)[C@@H](O)[C@@H](OC)C(=O)[C@H](C)C[C@H](C)/C=C/C=C/C=C/1C	enzyme activity, inhibitor	1 µM	activity vs control	104%
O=C(Nc1cccnn1)N1CC(C/C=C/c2cncc(Oc3ccc(C(F)(F)F)cn3)n2)C1	cell-free assay, competition with immobilised ligand	1 µM	remaining binding	100%
CN1CC(Oc2cnc(C#N)cc2-c2ccn3nc(NC(=O)C4CC4)cc3c2)C1	enzyme activity, inhibitor	1 µM	inhibition	-9%
FC(F)(F)c1ccc2c(c1)nc(-c1cccnc1)n2C1CC1	cell-free assay, competition with immobilised ligand	1 µM	remaining binding	100%
COc1cc(N2CCOCC2)ccc1NC(=O)c1csc(-c2cccnc2)n1	enzyme activity, inhibitor	1 µM	activity vs control	87%
CCN1CCC2(CC1)NC(=O)c1c(c3ccc(Cl)c(Cl)c3n1C)C2C#N (racemic)	thermal stability, DSF	10 µM	ΔTm	1 °C
CCCCN(CCCC)C(=O)CN1C[C@H](c2cc(OC)c3c(c2)OCO3)[C@@H](C(=O)O)[C@@H]1CC(C)(C)CCC	cell-free assay, competition with immobilised ligand	1 µM	remaining binding	100%
Cn1c2c(Cl)c(Cl)ccc2c2cc(N)[nH]c(=O)c21	thermal stability, DSF	10 µM	ΔTm	0.6 °C
CC(=O)c1cnc2ccc(-c3cc(Cl)c(O)c(Cl)c3)nc2c1N[C@H]1CC[C@H](CN(C)C)CC1	enzyme activity, inhibitor	1 µM	activity vs control	0%
CN(C)C1CCN(CC#Cc2nn(C3CCCC3)c3nc(NCc4ccccc4)ncc23)C1 (centres unmarked)	enzyme activity, inhibitor, FRET	0.1 µM	inhibition	-1%
O=C1NC(=O)c2cc(Nc3ccc(F)cc3)c(Nc3ccc(F)cc3)cc21	cell-free assay	0.5 µM	remaining signal	97.7%
CC(C)(O)[C@H]1CC[C@H](Nc2ccc3ncc(-c4cccc(C(F)(F)F)c4)n3n2)CC1	enzyme activity, inhibitor	1 µM	remaining activity	65.5%
C=CC(=O)Nc1cc(N2CCN(CC)CC2)ccc1Nc1cc(N(C)C(=O)Nc2c(Cl)c(OC)cc(OC)c2Cl)ncn1	enzyme activity, inhibitor	1 µM	activity vs control	103%
Cc1c[nH]c2nccc(Oc3c(F)cc(Nc4cc(Cl)nc(N)n4)cc3F)c12	cell-free assay, competition with immobilised ligand	0.1 µM	remaining binding	72%
CC#CC(=O)Nc1cc2c(Nc3ccc(F)c(Cl)c3)ncnc2cn1	enzyme activity, inhibitor	1 µM	activity vs control	81%
CC(=O)C1=C(C)N(c2cccc(C(F)(F)F)c2)C(=O)N[C@@H]1c1ccc(C#N)nc1	cell-free assay, competition with immobilised ligand	1 µM	remaining binding	71.1%
C[S+]([O-])c1ccc(-c2nc(-c3ccncc3)c(-c3ccc(F)cc3)[nH]2)cc1 (centres unmarked)	cell-free assay	0.5 µM	remaining signal	96.5%
C[C@H](c1ccnc(Nc2nc3ccc(-c4cc(N(C)C)ncn4)cc3[nH]2)c1)N1CCN(C(=O)CC(F)(F)F)CC1	cell-free assay, competition with immobilised ligand	0.1 µM	remaining binding	100%
COc1cc(Cl)c(C(=O)N[C@@H](CN[C@H]2CC[C@@H](N)CC2)Cc2ccc(C#N)cc2)cc1-c1ccc(CN[C@H](C)c2ccc(C)cc2)o1	enzyme activity, inhibitor	1 µM	remaining activity	108%
